Test results taken from ChEMBL document CHEMBL1153088, “Discovery of benzo[g]indol-3-carboxylates as potent inhibitors of microsomal prostaglandin E(2) synthase-1” (Bioorg Med Chem, 2009).
The source made the active and inactive calls. No cut-off for these calls is given here.

What was measured:
[1] = molecular target: T1, Prostaglandin G/H synthase 1 (Ovis aries) (UniProt P05979); assay: Inhibition of ovine COX1 assessed as residual enzyme activity at 10 uM relative to untreated control
T1 sequence (whole entry): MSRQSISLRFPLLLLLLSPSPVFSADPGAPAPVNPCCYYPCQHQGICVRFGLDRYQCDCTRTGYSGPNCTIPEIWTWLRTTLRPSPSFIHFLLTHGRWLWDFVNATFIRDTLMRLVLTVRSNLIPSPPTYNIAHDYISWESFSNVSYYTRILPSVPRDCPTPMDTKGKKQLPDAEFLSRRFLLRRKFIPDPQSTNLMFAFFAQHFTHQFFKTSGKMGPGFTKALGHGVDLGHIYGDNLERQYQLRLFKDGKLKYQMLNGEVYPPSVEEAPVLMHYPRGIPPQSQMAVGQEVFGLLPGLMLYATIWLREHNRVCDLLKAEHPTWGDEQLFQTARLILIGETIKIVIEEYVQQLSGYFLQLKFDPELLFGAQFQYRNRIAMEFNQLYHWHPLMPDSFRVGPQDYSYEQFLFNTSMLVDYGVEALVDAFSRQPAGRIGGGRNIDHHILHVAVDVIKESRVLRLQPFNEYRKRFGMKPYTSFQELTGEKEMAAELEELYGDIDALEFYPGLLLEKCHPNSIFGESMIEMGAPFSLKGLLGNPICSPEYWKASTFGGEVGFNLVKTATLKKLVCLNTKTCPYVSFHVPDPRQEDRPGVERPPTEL
Outline: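 Purified ovine COX-1 (50 units) in 1 ml of 100 mM Tris pH 8 containing 5 mM glutathione, 5 µM hemoglobin and 100 µM EDTA was preincubated with compound for 5 min at 4 °C and prewarmed 60 s at 37 °C. The reaction was started with 5 µM AA and run 5 min at 37 °C, and 12-HHT was analysed by HPLC.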

[2] = molecular target: T2, Prostaglandin E synthase (Homo sapiens) (UniProt O14684); assay: Inhibition of mPGES1 in IL1-beta induced human A549 cell microsomal membrane at 10 uM assessed as enzyme residual activity by PGE2 formation assay relative to untreated control; format: microsomes; settings: Microsome
T2 sequence (whole entry): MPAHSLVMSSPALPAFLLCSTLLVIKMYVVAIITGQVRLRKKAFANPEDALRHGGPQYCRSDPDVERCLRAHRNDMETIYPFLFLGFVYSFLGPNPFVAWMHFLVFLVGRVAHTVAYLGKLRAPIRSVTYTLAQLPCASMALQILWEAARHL
Outline: (§1)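 Microsomes from A549 cells treated with IL-1β (1 ng/ml, 72 h) were used at 50 µg/ml in 0.1 M potassium phosphate pH 7.4 with 2.5 mM glutathione. Compound (DMSO 1% final) was preincubated 15 min at 4 °C, then PGH2 was added (20 µM final) for 1 min at 4 °C.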

Prostaglandin E synthase [3] = molecular target: T3, Prostaglandin E synthase (Homo sapiens, UniProt O14684); assay: Inhibition of mPGES1 in IL1-beta induced human A549 cell microsomal membrane assessed as blockade of conversion of PGH2 to PGE2; format: microsomes, Microsome; outline: as §1
T3 sequence (O14684 whole entry): T2 sequence (whole entry)

A549 = assay: Toxicity in human A549 cells assessed as reduction of cell viability by MTT assay; format: cell-based
Outline: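 A549 cells (4×10^4 per 100 µl) were plated for 16 h, then exposed to compounds at 30 µM (DMSO ≤0.3%) for 5 h. MTT was added for 4 h, formazan was solubilized in 10% SDS/20 mM HCl, and absorbance at 595 nm was read relative to vehicle-treated cells.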

Prostaglandin E synthase [4] = molecular target: T3, Prostaglandin E synthase; assay: Inhibition of mPGES1 in IL1-beta induced human A549 cells assessed as PGE2 production preincubated for 10 mins; format: cell-based
Outline: (§2)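 Intact IL-1β-induced A549 cells (4×10^6/ml PBS, 1 mM CaCl2) were preincubated with compound (DMSO ≤0.3%) for 10 min at 37 °C. They were then stimulated with 2.5 µM A23187 plus 1 µM AA and [3H]AA (18.4 kBq) for 15 min, and the reaction was stopped on ice. [3H]PGE2 was separated by RP-18 SPE/HPLC and counted by liquid scintillation.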

[5] = molecular target: T2, Prostaglandin E synthase (Homo sapiens); assay: Inhibition of mPGES1 in IL1-beta induced human A549 cells assessed as PGE2 production at 30 uM preincubated for 10 mins; format: cell-based; set-up: scale not given: the % may be the effect or the level left
Outline: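 Intact IL-1β-induced A549 cells (4×10^6/ml PBS, 1 mM CaCl2) were preincubated with compound (DMSO ≤0.3%) for 10 min at 37 °C. [3H]PGE2 was separated by RP-18 SPE/HPLC and counted by liquid scintillation.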

[6] = molecular target: Prostaglandin G/H synthase 1 (Homo sapiens) (UniProt P23219); assay: Inhibition of COX1 in platelets assessed as inhibition of 12-HHT formation at 10 uM by RP-HPLC
Chain of Prostaglandin G/H synthase 1 (Homo sapiens) (P23219 whole entry): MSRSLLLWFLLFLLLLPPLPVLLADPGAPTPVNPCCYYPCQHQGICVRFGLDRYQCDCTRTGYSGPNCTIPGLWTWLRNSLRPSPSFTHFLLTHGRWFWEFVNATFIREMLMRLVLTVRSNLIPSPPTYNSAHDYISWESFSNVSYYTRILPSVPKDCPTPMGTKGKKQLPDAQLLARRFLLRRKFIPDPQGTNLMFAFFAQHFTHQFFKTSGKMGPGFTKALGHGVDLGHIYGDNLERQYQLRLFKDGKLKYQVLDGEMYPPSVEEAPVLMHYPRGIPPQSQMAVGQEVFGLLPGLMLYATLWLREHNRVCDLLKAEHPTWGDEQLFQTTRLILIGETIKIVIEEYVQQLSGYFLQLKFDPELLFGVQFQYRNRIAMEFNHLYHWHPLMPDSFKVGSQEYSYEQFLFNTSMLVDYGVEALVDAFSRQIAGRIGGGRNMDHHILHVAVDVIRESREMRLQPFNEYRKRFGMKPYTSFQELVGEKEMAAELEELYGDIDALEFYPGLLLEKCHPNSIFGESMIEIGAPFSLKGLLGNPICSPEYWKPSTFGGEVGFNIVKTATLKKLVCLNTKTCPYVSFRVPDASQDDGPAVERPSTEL
Outline: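 Freshly isolated human platelets (10^8/ml PBS with 1 mM CaCl2) were preincubated with compound (DMSO ≤0.3%), then stimulated with 5 µM AA for 5 min at 37 °C. 12-HHT was extracted and quantified by RP-HPLC. Mean ± SE, n=3–5.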

[7] = molecular target: T4, Prostaglandin G/H synthase 2 (Homo sapiens) (UniProt P35354); assay: Inhibition of COX2 in IL1-beta induced human A549 cells assessed as 6-keto-PGF1-alpha formation up to 30 uM preincubated for 15 mins by ELISA; format: cell-based
T4 sequence (whole entry): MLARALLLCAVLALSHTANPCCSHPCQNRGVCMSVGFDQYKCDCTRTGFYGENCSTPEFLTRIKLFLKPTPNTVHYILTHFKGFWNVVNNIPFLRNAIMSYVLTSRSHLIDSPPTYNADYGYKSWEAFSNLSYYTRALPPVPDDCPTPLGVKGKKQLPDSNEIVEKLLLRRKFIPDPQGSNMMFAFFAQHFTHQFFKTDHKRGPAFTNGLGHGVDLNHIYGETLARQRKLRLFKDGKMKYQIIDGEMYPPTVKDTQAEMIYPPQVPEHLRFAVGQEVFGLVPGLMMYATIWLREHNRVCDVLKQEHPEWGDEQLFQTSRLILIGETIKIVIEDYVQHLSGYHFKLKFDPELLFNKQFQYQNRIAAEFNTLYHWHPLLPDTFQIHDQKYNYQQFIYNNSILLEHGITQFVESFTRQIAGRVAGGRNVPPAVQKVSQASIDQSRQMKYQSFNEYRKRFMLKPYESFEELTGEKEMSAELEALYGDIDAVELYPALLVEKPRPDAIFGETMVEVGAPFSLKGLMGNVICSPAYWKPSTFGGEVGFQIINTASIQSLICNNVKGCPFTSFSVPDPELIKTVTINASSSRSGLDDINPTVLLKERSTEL
Outline: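 A549 cells were induced with IL-1β (1 ng/ml, 72 h, 2% FCS). Cells at 5×10^6 per ml PBS with 1 mM CaCl2 were preincubated 15 min at 37 °C, then given 30 µM AA for 15 min at 37 °C, and the reaction was stopped on ice. Released 6-keto PGF1α was measured by monoclonal-antibody ELISA with β-galactosidase tracer read at 550 nm.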

[8] = molecular target: T2, Prostaglandin E synthase (Homo sapiens); settings: A549, Microsome, 30 uM
[9] = molecular target: T2, Prostaglandin E synthase (Homo sapiens); settings: A549, Microsome, 0.3 uM
[10] = molecular target: T2, Prostaglandin E synthase (Homo sapiens); settings: A549, Microsome, 3 uM
[11] = molecular target: T2, Prostaglandin E synthase (Homo sapiens); settings: A549, Microsome, 3 uM; remark: listed apart in the source
[12] = molecular target: T2, Prostaglandin E synthase (Homo sapiens); assay: Inhibition of mPGES1 in IL1-beta induced human A549 cells assessed as PGE2 production at 5 uM preincubated for 10 mins; format: cell-based; outline: as §2

Compound | inhibition [1] | Activity [2] [%] | IC50 (Prostaglandin E synthase [3]) [nM] | Activity [1] [%] | other results
CCOC(=O)c1c(CCc2cccc(Cl)c2)[nH]c2ccc(O)cc12 |  | 65 |  |  | 
CC(C)c1ccc2c(c1)c(SC(C)(C)C)c(CC(C)(C)C(=O)O)n2Cc1ccc(Cl)cc1 |  |  |  | 42 | inhibition [8]: 82%; inhibition [9]: inactive; inhibition [10]: Active; inhibition [11]: Active; Activity [5]: 37%
Cc1ccc(-c2cc(C(F)(F)F)nn2-c2ccc(S(N)(=O)=O)cc2)cc1 |  |  |  |  | inhibition [12]: Active
CCOC(=O)c1c(Nc2cccc(Cl)c2)[nH]c2ccc(O)cc12 |  | 83 |  |  | 

The next lines start with results.

inhibition [1] | Activity [2] [%] | IC50 (Prostaglandin E synthase [3]) [nM] | Activity [1] [%] | Compound | other results
inactive |  |  |  | CCOC(=O)c1c(Cc2cccc(Cl)c2)[nH]c2c1cc(O)c1cc(OC)c(OC)cc12 | 
 | 28 | 2800 | 66 | CCOC(=O)c1c(Cc2cccc(Cl)c2)[nH]c2c1cc(O)c1ccc(-c3ccccc3)cc12 | 
inactive | 13 | 1600 |  | CCOC(=O)c1c(Nc2cccc(Cl)c2)[nH]c2c1cc(O)c1ccccc12 | Activity (A549): Non-toxic; IC50 (Prostaglandin E synthase [4]; a549): Dose-dependent effect; IC50 (Prostaglandin E synthase [4]; read-out: IC50): 7.9 µM; Activity [5]: 35%; inhibition [6]: 31%; inhibition [7]: inactive
 | 26 | 3400 | 26 | CCOC(=O)c1c(Cc2ccc(Cl)cc2)[nH]c2c1cc(O)c1ccccc12 | 
inactive | 5 | 500 |  | CCOC(=O)c1c(Cc2cccc(F)c2)[nH]c2c1cc(O)c1ccccc12 | 
